Tests used:
human liver cathepsin B [1] = molecular target: T1, human liver cathepsin B (Homo sapiens, UniProt P07858); test: Cathepsin B-mediated polymer degradation; assay type: in vitro ADME; details: for Degradation Type: Table 1 summary of peptidase susceptibility of copolymer; for Cathepsin B degradation of polymer (in words): 44 μg/mL polymer, 1.28 μg/mL cathepsin B, acetate pH 5, 37 °C, SEC
Procedure, shortened: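 HPMA-oligolysine copolymers were made by RAFT polymerization. Cathepsin B was pre-activated with DTT/EDTA at 37 °C for 15 min, then used in pH 5 acetate/EDTA buffer at 1.28 μg/mL final. Polymer was 44 μg/mL final, at 37 °C. Aliquots taken over time were stopped with E-64. Relative differential refractive index profiles from SEC were compared, with supporting MALDI-TOF MS.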

human liver cathepsin B [2] = molecular target: T1, human liver cathepsin B; test: Polyplex destabilization by DLS under cathepsin B treatment; assay type: in vitro ADME; details: 4 N:P, 5.33 μg/mL DNA, pH 5, 37 °C
Procedure, shortened: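 Polyplexes were formed at 4 N:P: pCMV-Luc2 plasmid (0.1 mg/mL in ddH2O) was mixed with an equal volume of polymer for 10 min at room temperature. These were added to pre-activated cathepsin B (1.28 μg/mL final, pH 5 acetate) at 5.33 μg/mL DNA final. The sample sat in a capped cuvette pre-equilibrated at 37 °C. DLS particle size was read every 15 min for 8 hrs.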

human liver cathepsin B [3] = molecular target: T1, human liver cathepsin B; assay type: in vitro ADME; details: 4 N:P, 5.33 μg/mL DNA, cathepsin B pH 5, 37 °C; normalized to plasmid-only
Procedure, shortened: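 Plasmid was pre-labelled with YOYO-1 (dye:base pair 1:50, 1 hr, room temperature) and complexed with polymer at 4 N:P. Polyplexes were incubated with pre-activated cathepsin B (pH 5 acetate, 37 °C) at 5.33 μg/mL DNA final. Timed aliquots were stopped with E-64 and diluted in ddH2O. Fluorescence was read at ex 491/em 509 nm and normalized to uncomplexed plasmid signal.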

NIH/3T3 cells = test: Cytotoxicity by MTS assay, NIH/3T3; assay type: cell-based; details: free polymer, 4 hrs exposure, MTS at 48 hrs; four-parameter fit
Procedure, shortened: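 Polymers at a range of concentrations were made up in ddH2O and diluted 10-fold into reduced-serum MEM. NIH/3T3 cells were rinsed once with PBS and exposed for 4 hrs. At 48 hrs MTS reagent was added, followed by 3 hrs of incubation and absorbance reading at 490 nm. IC50 was expressed in amine equivalents and obtained by a four-parameter variable-slope nonlinear fit.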

Row | Substance | Degradation Type (human liver cathepsin B [1]) | Polyplex particle size at start of cathepsin B treatment (human liver cathepsin B [2]; DLS) | Polyplex particle size after 4 hrs cathepsin B treatment (plateau) (human liver cathepsin B [2]; DLS every 15 min) | YOYO-1 fluorescence relative to free plasmid by 8 hrs of cathepsin B exposure (human liver cathepsin B [3]) | IC50 (μg/mL), NIH/3T3 (NIH/3T3 cells) | Polyplex particle size over 8 hrs cathepsin B treatment (human liver cathepsin B [2]; DLS every 15 min) | Cathepsin B degradation of polymer (in words) (human liver cathepsin B [1])
1 | HPMA-co-MaAhxFKFLAhxK10 [pHCathK10] | Endo/exopeptidase | ~ 150 nm | about 500 nm | 70% | 29.7 µg/mL | – | –
2 | HPMA-co-MaAhxFKFLAhx(D)K10 [pHCath(D)K10] | – | – | – | – | 28.7 µg/mL | ~ 600 nm | –
3 | HPMA-co-MaAhxK10 [reference compound] | – | – | – | – | – | – | observed MW shift over 4hrs is comparable to 10 min with pHCathK10
4 | HPMA-co-MaAhx(D)FKFLAhx(D)K10 [pH(D)Cath(D)K10] | None | – | – | – | 30.3 µg/mL | ~ 150 nm | no degradation

Source: article PMC3277802 (Journal of Controlled Release, 2011)
